Laboratory results taken from ChEMBL document CHEMBL1157704, “Potent activity against K562 cells by polyamide-seco-CBI conjugates targeting histone H4 genes” (Bioorg Med Chem, 2010).

Columns and labels:
Type in all cases: functional
K562 [1] = assay: Effect on GTDC1 gene expression in human K562 cells assessed as change in mRNA transcript expression at 10 nM after 48 hrs by DNA microarray analysis relative to control
Outline: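 Transcripts were profiled on Affymetrix GeneChip Human Gene 1.0 ST arrays in K562 cells treated at 10 nM. Treated cells were collected at 6, 12, 24 and 48 h; untreated controls were collected at 48 h. Transcripts changed at least twofold versus control were scored.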

K562 [2] = assay: Induction of apoptosis in human K562 cells assessed as early apoptotic cells at 250 nM after 48 hrs by annexin-V FITC and propidium iodide staining-based FACS analysis
Outline: (§1)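 Treated K562 cells […] stained with Annexin V-FITC/propidium iodide. Apoptosis was scored by two-dimensional flow cytometry at a core FACS facility.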

K562 [3] = assay: Induction of apoptosis in human K562 cells assessed as viable cells at 250 nM after 48 hrs by annexin-V FITC and propidium iodide staining-based FACS analysis; conditions: K562, 48 h, read-out: Activity; outline: as §1
K562 [4] = assay: Effect on LOC85389 gene expression in human K562 cells assessed as change in mRNA transcript expression at 10 nM after 48 hrs by DNA microarray analysis relative to control
Outline: (§2)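 K562 CML cells (b3a2 Bcr-Abl) in standard ATCC-recommended culture, exposed once to 10 nM conjugate and harvested at 48 h. Untreated controls were also collected at 48 h. Transcripts were profiled on Human Gene 1.0 ST whole-genome oligonucleotide arrays, and each treated level was expressed relative to the untreated control, with a cutoff of at least twofold change.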

K562 [5] = assay: Effect on HIST1H4K gene expression in human K562 cells assessed as down-regulation of mRNA transcript expression at 10 nM after 48 hrs by DNA microarray analysis relative to control; outline: as §2
K562 [6] = assay: Effect on TDRG1 gene expression in human K562 cells assessed as change in mRNA transcript expression at 10 nM after 48 hrs by DNA microarray analysis relative to control; outline: as §2
K562 [7] = assay: Effect on NDUFS4 gene expression in human K562 cells assessed as change in mRNA transcript expression at 10 nM after 48 hrs by DNA microarray analysis relative to control; outline: as §2
K562 [8] = assay: Induction of apoptosis in human K562 cells assessed as early apoptotic cells at 125 nM after 48 hrs by annexin-V FITC and propidium iodide staining-based FACS analysis
Outline: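 K562 cells were exposed to conjugate in culture medium for 48 h, then stained with annexin V-FITC plus propidium iodide. Cell populations were quantified by flow cytometry.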

With CC(=O)Nc1cn(C)c(C(=O)Nc2cn(C)c(C(=O)NCCC(=O)Nc3cn(C)c(C(=O)NCCCC(=O)Nc4cc(C(=O)Nc5cn(C)c(C(=O)Nc6ccc7[nH]c(C(=O)N8CC(CCl)c9c8cc(O)c8ccccc98)cc7c6)n5)n(C)c4)n3)n2)n1 (stereo not drawn) as the compound, how does the “fold change (FC)” value (K562 [1]) read?
Its value is “>=2”.

And the Activity (K562 [2])?
Its Activity is 17.1%.

What about the viability at 0.25 µM (K562 [3]) of the same compound?
Its viability at 0.25 µM is 71.8%.

What about the “fold change (FC)” value (K562 [4]) of the same compound?
The value was “>=2”.

What about the “fold change (FC)” value (K562 [5]) of the same compound?
The value was 2.71.

What about the “fold change (FC)” value (K562 [6]) of the same compound?
Its value is “>=2”.

What about the “fold change (FC)” value (K562 [7]) of the same compound?
The value was “>=2”.

What about the Activity (K562 [8]) of the same compound?
The Activity was 8.41%.
